Experimental data pooled from the literature.
Each line is one published result; the experiments were not run side by side.
Cell line: NCI-H460
Effect on: cell growth or viability

COc1ccc(C/C=C/c2ccc(O)cc2)cc1
IC50 (MTT; 24 h): 14.1 µg/mL

O=c1[nH]cc(F)c(=O)[nH]1
IC50 (MTT; 48 h): 43.1 µM

COc1cc([C@@H]2c3cc4c(cc3[C@@H](O[C@@H]3O[C@@H]5CO[C@@H](C)O[C@H]5[C@H](O)[C@H]3O)[C@H]3COC(=O)[C@H]23)OCO4)cc(OC)c1O
IC50 (MTT; 72 h): 0.83 µM

O=c1[nH]cc(S(=O)(=O)Nc2cccc(-c3nnc(-c4cccc(Cl)c4)o3)c2)c(=O)[nH]1
IC50 (MTT; 24 h): 2.83 µM

COc1cc2oc(-c3ccc(O)cc3)cc(=O)c2c(O)c1OC
IC50 (48 h): 26.2 µM

COC/C(=C/Cc1ccc(OC)cc1)c1ccc(OC)cc1
IC50 (MTT; 24 h): 75.4 µg/mL

C=CC(=O)Nc1cc(Nc2nccc(-c3cn(C)c4ccccc34)n2)c(OC)cc1N(C)CCN(C)C
IC50 (MTT): 1.97 µM

COc1cccc2c1C(=O)c1c(O)c3c(c(O)c1C2=O)C[C@@](O)(C(=O)CO)C[C@@H]3O[C@H]1C[C@H](N)[C@H](O)[C@H](C)O1
IC50 (SRB): 4.29 µM

CCC(=O)Nc1cc(Nc2nc(N3CCc4sccc4C3)c3cccnc3n2)c(OC)cc1N1CCC(N(C)C)CC1
IC50 (MTT): 2.46 µM

OCc1ccc2c(c1C#Cc1ccc(O)cc1)C(c1ccc(O)cc1)(c1ccc(O)cc1)c1cc(O)ccc1-2
IC50 (MTT; 48 h): > 50 µM

C=C(Cl)C(=O)Nc1cc(Nc2nc(N3CCc4sccc4C3)c3sccc3n2)c(OC)cc1N(C)CCN(C)C
IC50 (MTT): 2.33 µM

CC(=O)c1cccc(N=Nc2c(C(=O)O)cc(O)c(O)c2O)c1
IC50 (MTT): 9.5 µM

CCC(=O)Nc1cc(Nc2nc(N3CCc4sccc4C3)c3cccnc3n2)c(OC)cc1N1CCSCC1
IC50 (MTT): 14.3 µM

COc1cc(CNC(=O)CCCC/C=C/C(C)C)ccc1OCc1cn(-c2ccc(C(F)(F)F)cc2)nn1
IC50 (SRB): 6.65 µM

O=C1NC(=NCc2cccs2)S/C1=C\c1ccc2ncccc2c1
IC50: > 10 µM

COc1ccc(-c2cc(=O)c3c(O)c(OC)c(OC)cc3o2)cc1O
IC50 (48 h): 37.5 µM

OCC(CCc1ccc(O)cc1)c1ccc(O)cc1 (centres unmarked)
IC50 (MTT; 24 h): 55 µg/mL

CC(=O)c1cccc(/N=N/c2cc(/C=C/C(=O)O)ccc2O)c1
IC50 (MTT): > 50 µM

COc1ccc(C/C=C(/CO)c2ccc(OC)cc2)cc1
IC50 (MTT; 24 h): 30.9 µg/mL

CCN1CCN(Cc2ccc(Nc3ncc(F)c(-c4cc(F)c5nc(C)n(C(C)C)c5c4)n3)nc2)CC1
IC50 (CCK-8): 0.962 µM

CC(=O)c1ccc(/N=N/c2cc(/C=C/C(=O)O)ccc2O)cc1
IC50 (MTT): > 50 µM

C=CC(=O)Nc1cc(Nc2nc(N3CCc4sccc4C3)c3cccnc3n2)c(OC)cc1N(C)CCN(C)C
IC50 (MTT): 5.68 µM

OC/C(=C/Cc1ccc(O)cc1)c1ccc(O)cc1
IC50 (MTT; 24 h): 44.9 µg/mL

CCC(=O)Nc1cc(Nc2nc(N3CCc4sccc4C3)c3cccnc3n2)c(OC)cc1N1CCN(C(C)=O)CC1
IC50 (MTT): > 50 µM

COc1cc(/C=C/Cc2ccc(O)c(OC)c2)ccc1O
IC50 (MTT; 24 h): 17.5 µg/mL

C=CC(=O)Nc1cc(Nc2nc(N3CCc4sccc4C3)c3cccnc3n2)c(OC)cc1N1CCN(CC)CC1
IC50 (MTT): 0.652 µM

O=C(O)/C=C/c1ccc(O)cc1
IC50 (MTT): > 50 µM

CCC(=O)Nc1cc(Nc2nc(N3CCc4sccc4C3)c3cccnc3n2)c(OC)cc1N(C)C
IC50 (MTT): 4.95 µM

CC(C)C[C@H](NC(=O)[C@H](Cc1ccccc1)NC(=O)c1cnccn1)B(O)O
IC50 (ATP luminescence): 0.03 µM
